Laboratory results from ChEMBL document CHEMBL1138270, “Antimycobacterial activities of novel 1-(cyclopropyl/tert-butyl/4-fluorophenyl)-1,4-dihydro- 6-nitro-4-oxo-7-(substituted secondary amino)-1,8-naphthyridine-3-carboxylic acid” (J Med Chem, 2007).
In brackets after ≈: the same amount, converted by molar mass.

Columns and labels:
Vero = experiment: Cytotoxicity against Vero cells after 72 hrs by MTT assay; assay type: cell-based; details: Chlorocebus sabaeus
Outline: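 Vero cells were exposed to serially diluted compound up to 62.5 µg/mL for 72 h. Viability was read by cellular conversion of MTT to formazan (CellTiter 96 non-radioactive proliferation assay), and IC50 was derived.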

[1] = system: Mycobacterium tuberculosis; experiment: Antimycobacterial activity against Mycobacterium tuberculosis H37Rv by agar dilution method; assay type: functional
Outline: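 MIC was determined by agar dilution, in duplicate.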

[2] = system: Mycolicibacterium smegmatis; experiment: Antimicrobial activity against Mycobacterium smegmatis by agar dilution method; assay type: functional
Outline: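 Agar dilution against M. smegmatis ATCC 14468; MIC determined in duplicate.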

[3] = Inhibition of Mycobacterium smegmatis DNA gyrase supercoiling activity; parameters: species or system Mycolicibacterium smegmatis
Outline: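 Gyrase purified from M. smegmatis was preincubated with compound in DMSO (5% DMSO in reaction). 400 ng relaxed pUC18 was added in 35 mM Tris-HCl pH 7.5, 5 mM MgCl2, 25 mM K-glutamate, 2 mM spermidine, 2 mM ATP, BSA, tRNA and 5% glycerol, 1 h at 37 °C. Samples were heat-inactivated, run on 1% agarose in TAE, and ethidium-stained; IC50 was derived.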

Structure (SMILES)	IC50 (Vero)	MIC [1]	MIC [2]	IC50 [3]
O=C(O)c1cn(C2CC2)c2nc(N3CCN(C(c4ccccc4)c4ccc(Cl)cc4)CC3)c([N+](=O)[O-])cc2c1=O (stereo unspecified)	112 µM	5.59 µM (≈ 3.13 µg/mL)	22.3 µM (≈ 12.5 µg/mL)	
CN1CCN(c2nc3c(cc2[N+](=O)[O-])c(=O)c(C(=O)O)cn3-c2ccc(F)cc2)CC1c1ccccc1 (stereo unspecified)	124 µM	0.77 µM (≈ 0.388 µg/mL)	3.09 µM (≈ 1.56 µg/mL)	99.3 µM
O=C(O)c1cn(-c2ccc(F)cc2)c2nc(N3CCN(Cc4ccc5c(c4)OCO5)CC3)c([N+](=O)[O-])cc2c1=O	57.1 µM	11.4 µM (≈ 6.25 µg/mL)	45.7 µM (≈ 25 µg/mL)	
O=C(O)c1cn(C2CC2)c2cc(N3CCNCC3)c(F)cc2c1=O [CIPROFLOXACIN]				15.1 µM
CC(C)(C)n1cc(C(=O)O)c(=O)c2cc([N+](=O)[O-])c(N3CCN(C(=O)c4ccco4)CC3)nc21	133 µM	3.32 µM (≈ 1.56 µg/mL)	6.67 µM (≈ 3.13 µg/mL)	
CN1CCN(c2nc3c(cc2[N+](=O)[O-])c(=O)c(C(=O)O)cn3C2CC2)CC1c1ccccc1 (stereo unspecified)	139 µM	6.96 µM (≈ 3.13 µg/mL)	27.8 µM (≈ 12.5 µg/mL)	
CC1CN(c2nc3c(cc2[N+](=O)[O-])c(=O)c(C(=O)O)cn3C2CC2)CC(C)O1 (stereo unspecified)	> 161 µM	4.02 µM (≈ 1.56 µg/mL)	32.2 µM (≈ 12.5 µg/mL)	
CC(C)(C)NC(=O)C1c2ccccc2CCN1c1nc2c(cc1[N+](=O)[O-])c(=O)c(C(=O)O)cn2C(C)(C)C (stereo unspecified)	120 µM	2.99 µM (≈ 1.56 µg/mL)	6 µM (≈ 3.13 µg/mL)	
CC(C)(C)n1cc(C(=O)O)c(=O)c2cc([N+](=O)[O-])c(N3CCn4cc(C(=O)O)nc4C3)nc21	> 137 µM	0.42 µM (≈ 0.192 µg/mL)	6.86 µM (≈ 3.13 µg/mL)	
O=C(O)c1cn(-c2ccc(F)cc2)c2nc(N3CCN(C(c4ccccc4)c4ccc(Cl)cc4)CC3)c([N+](=O)[O-])cc2c1=O (stereo unspecified)	102 µM	1.27 µM (≈ 0.78 µg/mL)	5.09 µM (≈ 3.13 µg/mL)	
O=C(O)c1cn(-c2ccc(F)cc2)c2nc(N3CCC(N4CCCCC4)CC3)c([N+](=O)[O-])cc2c1=O	> 126 µM	3.15 µM (≈ 1.56 µg/mL)	25.2 µM (≈ 12.5 µg/mL)	
CC(C)(C)n1cc(C(=O)O)c(=O)c2cc([N+](=O)[O-])c(N3CCN(C(c4ccccc4)c4ccc(Cl)cc4)CC3)nc21 (stereo unspecified)	> 108 µM	1.35 µM (≈ 0.778 µg/mL)	174 µM (≈ 100 µg/mL)	
O=C(O)c1cn2c(n1)CN(c1nc3c(cc1[N+](=O)[O-])c(=O)c(C(=O)O)cn3C1CC1)CC2	142 µM	3.54 µM (≈ 1.56 µg/mL)	28.4 µM (≈ 12.5 µg/mL)	
O=C(O)c1cn(C2CC2)c2nc(N3CCN(Cc4ccc5c(c4)OCO5)CC3)c([N+](=O)[O-])cc2c1=O	127 µM	3.16 µM (≈ 1.56 µg/mL)	25.3 µM (≈ 12.5 µg/mL)	
CC(C)(C)n1cc(C(=O)O)c(=O)c2cc([N+](=O)[O-])c(N3CCN(C(=O)C4COc5ccccc5O4)CC3)nc21 (stereo unspecified)	116 µM	1.45 µM (≈ 0.779 µg/mL)	5.82 µM (≈ 3.13 µg/mL)	
COc1ccc(CC2C3=C(CCCC3)CCN2c2nc3c(cc2[N+](=O)[O-])c(=O)c(C(=O)O)cn3-c2ccc(F)cc2)cc1 (stereo unspecified)	< 53.5 µM	10.7 µM (≈ 6.25 µg/mL)	85.5 µM (≈ 50 µg/mL)	
O=C(O)c1cn(C2CC2)c2nc(N3CCN(C(=O)C4COc5ccccc5O4)CC3)c([N+](=O)[O-])cc2c1=O (stereo unspecified)	59.9 µM	12 µM (≈ 6.25 µg/mL)	6 µM (≈ 3.13 µg/mL)	
CC(C)(C)NC(=O)C1c2ccccc2CCN1c1nc2c(cc1[N+](=O)[O-])c(=O)c(C(=O)O)cn2-c1ccc(F)cc1 (stereo unspecified)	112 µM	2.79 µM (≈ 1.56 µg/mL)	11.2 µM (≈ 6.25 µg/mL)	
O=C(O)c1cn(C2CC2)c2nc(N3CCC(n4c(=O)[nH]c5cc(Cl)ccc54)CC3)c([N+](=O)[O-])cc2c1=O	55.5 µM	2.97 µM (≈ 1.56 µg/mL)	23.8 µM (≈ 12.5 µg/mL)	
CC(C)(C)n1cc(C(=O)O)c(=O)c2cc([N+](=O)[O-])c(N3CCC4(CC3)OCCO4)nc21	144 µM	0.9 µM (≈ 0.389 µg/mL)	3.61 µM (≈ 1.56 µg/mL)	92.5 µM
O=C(O)c1cn(C2CC2)c2nc(N3CCSCC3)c([N+](=O)[O-])cc2c1=O	166 µM	8.32 µM (≈ 3.13 µg/mL)	33.2 µM (≈ 12.5 µg/mL)	

Structure (SMILES)	IC50 (Vero)	MIC [1]	MIC [2]	IC50 [3]
CN1CCN(c2nc3c(cc2[N+](=O)[O-])c(=O)c(C(=O)O)cn3C(C)(C)C)CC1c1ccccc1 (stereo unspecified)	> 134 µM	0.84 µM (≈ 0.391 µg/mL)	13.4 µM (≈ 6.25 µg/mL)	
O=C(O)c1cn(C2CC2)c2nc(N3CCN(C(=O)c4ccco4)CC3)c([N+](=O)[O-])cc2c1=O	68.9 µM	6.9 µM (≈ 3.13 µg/mL)	27.6 µM (≈ 12.5 µg/mL)	
CC(C)(C)n1cc(C(=O)O)c(=O)c2cc([N+](=O)[O-])c(N3CCC(N4CCCCC4)CC3)nc21	> 137 µM	1.7 µM (≈ 0.778 µg/mL)	6.84 µM (≈ 3.13 µg/mL)	
O=C(O)c1cn(-c2ccc(F)cc2)c2nc(N3CCC(n4c(=O)[nH]c5cc(Cl)ccc54)CC3)c([N+](=O)[O-])cc2c1=O	53.9 µM	2.69 µM (≈ 1.56 µg/mL)	10.8 µM (≈ 6.25 µg/mL)	
CCN(CC)C(=O)C1CCCN(c2nc3c(cc2[N+](=O)[O-])c(=O)c(C(=O)O)cn3C2CC2)C1 (stereo unspecified)	> 137 µM	3.41 µM (≈ 1.56 µg/mL)	109 µM (≈ 50 µg/mL)	
O=C(O)c1cn(C2CC2)c2nc(N3CCC(N4CCCCC4)CC3)c([N+](=O)[O-])cc2c1=O	> 142 µM	7.09 µM (≈ 3.13 µg/mL)	28.3 µM (≈ 12.5 µg/mL)	
CC1(C)COCN1c1nc2c(cc1[N+](=O)[O-])c(=O)c(C(=O)O)cn2C1CC1	167 µM	0.51 µM (≈ 0.191 µg/mL)	4.17 µM (≈ 1.56 µg/mL)	
O=C(O)c1cn(C2CC2)c2nc(N3CCC4(CC3)OCCO4)c([N+](=O)[O-])cc2c1=O	150 µM	7.52 µM (≈ 3.13 µg/mL)	30 µM (≈ 12.5 µg/mL)	
O=C(O)c1cn(C2CC2)c2nc(N3CCC(O)(c4ccc(Cl)cc4)CC3)c([N+](=O)[O-])cc2c1=O	64.4 µM	6.46 µM (≈ 3.13 µg/mL)	25.8 µM (≈ 12.5 µg/mL)	
COc1ccc(CC2C3=C(CCCC3)CCN2c2nc3c(cc2[N+](=O)[O-])c(=O)c(C(=O)O)cn3C(C)(C)C)cc1 (stereo unspecified)	> 114 µM	5.73 µM (≈ 3.13 µg/mL)	11.4 µM (≈ 6.25 µg/mL)	
O=C(O)c1cn(-c2ccc(F)cc2)c2nc(N3CCN(C(=O)c4ccco4)CC3)c([N+](=O)[O-])cc2c1=O	123 µM	3.07 µM (≈ 1.56 µg/mL)	24.6 µM (≈ 12.5 µg/mL)	
O=C(O)c1cn(-c2ccc(F)cc2)c2nc(N3CCC(O)(c4ccc(Cl)cc4)CC3)c([N+](=O)[O-])cc2c1=O	59.6 µM	2.89 µM (≈ 1.56 µg/mL)	11.6 µM (≈ 6.25 µg/mL)	
O=C(O)c1cn(-c2ccc(F)cc2)c2nc(N3CCN(C(=O)C4COc5ccccc5O4)CC3)c([N+](=O)[O-])cc2c1=O (stereo unspecified)	> 54.3 µM	10.9 µM (≈ 6.25 µg/mL)	21.7 µM (≈ 12.5 µg/mL)	
CCN(CC)C(=O)C1CCCN(c2nc3c(cc2[N+](=O)[O-])c(=O)c(C(=O)O)cn3-c2ccc(F)cc2)C1 (stereo unspecified)	> 122 µM	3.05 µM (≈ 1.56 µg/mL)	12.2 µM (≈ 6.25 µg/mL)	
CC(C)(C)n1cc(C(=O)O)c(=O)c2cc([N+](=O)[O-])c(N3CCC(O)(c4ccc(Cl)cc4)CC3)nc21	125 µM	3.11 µM (≈ 1.56 µg/mL)	24.9 µM (≈ 12.5 µg/mL)	
CC(C)(C)NC(=O)C1c2ccccc2CCN1c1nc2c(cc1[N+](=O)[O-])c(=O)c(C(=O)O)cn2C1CC1 (stereo unspecified)	124 µM	3.09 µM (≈ 1.56 µg/mL)	24.7 µM (≈ 12.5 µg/mL)	
CC1CN(c2nc3c(cc2[N+](=O)[O-])c(=O)c(C(=O)O)cn3C(C)(C)C)CC(C)O1 (stereo unspecified)	159 µM	7.74 µM (≈ 3.13 µg/mL)	15.4 µM (≈ 6.25 µg/mL)	
CC(C)(C)n1cc(C(=O)O)c(=O)c2cc([N+](=O)[O-])c(N3CCN(Cc4ccc5c(c4)OCO5)CC3)nc21	> 123 µM	1.53 µM (≈ 0.78 µg/mL)	6.14 µM (≈ 3.13 µg/mL)	
CC(C)(C)n1cc(C(=O)O)c(=O)c2cc([N+](=O)[O-])c(N3CCC(n4c(=O)[nH]c5cc(Cl)ccc54)CC3)nc21	57.7 µM	2.88 µM (≈ 1.56 µg/mL)	11.5 µM (≈ 6.24 µg/mL)	
O=C(O)c1cn(-c2ccc(F)cc2)c2nc(N3CCC4(CC3)OCCO4)c([N+](=O)[O-])cc2c1=O	133 µM	6.65 µM (≈ 3.13 µg/mL)	26.6 µM (≈ 12.5 µg/mL)	
CCN(CC)C(=O)C1CCCN(c2nc3c(cc2[N+](=O)[O-])c(=O)c(C(=O)O)cn3C(C)(C)C)C1 (stereo unspecified)	> 132 µM	3.29 µM (≈ 1.56 µg/mL)	106 µM (≈ 50 µg/mL)	
